In ChEMBL document CHEMBL1153100, “Synthesis and in vivo evaluation of 3-substituted gababutins” (Bioorg Med Chem Lett, 2010):
pIC50: −log10 of the molar value. Activity calls are given as the source filed them. No cut-off for these calls is given here.

Assays:
[1] = target: Voltage-dependent calcium channel alpha2delta subunit (Sus scrofa, UniProt O77773); experiment: Displacement of [3H]gabapentin from calcium channel alpha2delta in pig cerebral cortex membrane after 30 mins; format: cell membranes
[2] = test system: Rattus norvegicus; experiment: Analgesic activity in po dosed rat assessed as increase in number shocks received for 10 mins; format: functional; conditions: read-out: MED
Outline: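 Vogel conflict model: rats were dosed orally at different doses, then placed in a cage with a drinking tube that delivered a shock at each drink. The mean number of shocks per rat was counted over 10 min. The minimum effective dose was taken from significance versus vehicle (P <0.05).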

[3] = test system: Rattus norvegicus; experiment: Antihyperalgesic effect in carrageenan-induced rat inflammatory pain model assessed as reversal of hyperalgesia at 30 mg/kg, po; format: functional, organism-based; set-up: dose 30 mg/kg
Outline: (§1)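 Rats received intraplantar carrageenan in the paw, and thermal hyperalgesia was allowed to form over 2 h, to a paw-withdrawal latency of 2.5 s. Test compound was then given orally. Reversal of hyperalgesia was read as the time to paw withdrawal.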

[4] = test system: Rattus norvegicus; experiment: Antihyperalgesic effect in carrageenan-induced intrathecal dosed rat inflammatory pain model assessed as reversal of hyperalgesia; format: functional, organism-based
[5] = test system: Rattus norvegicus; experiment: Antihyperalgesic effect in carrageenan-induced rat inflammatory pain model assessed as reversal of hyperalgesia at 1 to 30 mg/kg, po; format: functional, organism-based; outline: as §1

Chain of Voltage-dependent calcium channel alpha2delta subunit (O77773 whole entry): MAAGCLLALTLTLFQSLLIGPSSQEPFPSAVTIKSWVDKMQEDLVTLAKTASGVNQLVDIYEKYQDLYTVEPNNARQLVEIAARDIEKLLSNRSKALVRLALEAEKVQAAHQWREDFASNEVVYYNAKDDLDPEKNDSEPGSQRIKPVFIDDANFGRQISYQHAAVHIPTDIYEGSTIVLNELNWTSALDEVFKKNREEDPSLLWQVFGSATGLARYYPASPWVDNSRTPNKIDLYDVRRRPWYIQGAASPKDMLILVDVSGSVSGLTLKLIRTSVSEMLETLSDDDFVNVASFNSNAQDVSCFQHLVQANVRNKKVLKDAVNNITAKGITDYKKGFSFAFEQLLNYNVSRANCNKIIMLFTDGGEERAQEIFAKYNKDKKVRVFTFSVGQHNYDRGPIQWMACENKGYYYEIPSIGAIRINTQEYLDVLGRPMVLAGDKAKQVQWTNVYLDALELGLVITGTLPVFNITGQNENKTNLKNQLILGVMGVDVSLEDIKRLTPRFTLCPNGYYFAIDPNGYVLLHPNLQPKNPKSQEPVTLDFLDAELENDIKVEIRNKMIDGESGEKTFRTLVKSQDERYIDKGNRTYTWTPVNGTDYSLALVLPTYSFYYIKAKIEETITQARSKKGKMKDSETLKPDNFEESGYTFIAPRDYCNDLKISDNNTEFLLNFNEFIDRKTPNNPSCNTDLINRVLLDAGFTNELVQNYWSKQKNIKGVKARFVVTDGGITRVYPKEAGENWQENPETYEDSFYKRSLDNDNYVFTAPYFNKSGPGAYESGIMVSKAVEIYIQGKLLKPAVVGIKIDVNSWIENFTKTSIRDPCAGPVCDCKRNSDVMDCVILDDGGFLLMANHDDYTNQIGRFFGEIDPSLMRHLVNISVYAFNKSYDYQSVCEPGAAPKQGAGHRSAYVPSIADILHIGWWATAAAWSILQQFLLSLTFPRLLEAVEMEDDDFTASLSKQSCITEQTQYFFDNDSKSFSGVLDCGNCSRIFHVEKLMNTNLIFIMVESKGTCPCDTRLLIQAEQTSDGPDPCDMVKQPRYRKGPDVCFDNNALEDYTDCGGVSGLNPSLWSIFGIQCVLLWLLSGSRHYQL

Structure (SMILES)	pIC50 [1]	further results
CC(C)CC1CCC(CN)(CC(=O)O)C1 (mixture of isomers)	6.12	–
CC[C@H]1CCC(CN)(CC(=O)O)C1 (stereo not given in full)	6.15	–
C[C@@H]1CC[C@@](CN)(CC(=O)O)C1	7.15	minimal effective dose [2]: 30 mg/kg; Activity [3]: Active
CCC1CCC(CN)(CC(=O)O)C1 (mixture of isomers)	7.26	–
CC[C@@H]1CCC(CN)(CC(=O)O)C1 (stereo not given in full)	7.28	–
C[C@@H]1CCC(CN)(CC(=O)O)C1 (stereo not given in full)	7.06	–
CCC[C@@H]1CCC(CN)(CC(=O)O)C1 (stereo not given in full)	7.54	–
NCC1(CC(=O)O)CCCC1 [GABABUTIN]	6.38	–
NCC1(CC(=O)O)CCC(CCc2ccccc2)C1 (mixture of isomers)	5.21	–
NCC1(CC(=O)O)CCC(Cc2ccccc2)C1 (mixture of isomers)	5.03	–
NCC1(CC(=O)O)CCC(c2ccccc2)C1 (mixture of isomers)	5.30	–
CC(C)C[C@H](CN)CC(=O)O [PREGABALIN]	–	minimal effective dose [2]: 10 mg/kg
C[C@H]1CCC(CN)(CC(=O)O)C1 (single isomer, unassigned)	5.89	–
CCCC1CCC(CN)(CC(=O)O)C1 (mixture of isomers)	7.16	–
C[C@@H]1CC[C@](CN)(CC(=O)O)C1	7.52	minimal effective dose [2]: 3 mg/kg; Activity [4]: Active; Activity [5]: inactive
CC1CCC(CN)(CC(=O)O)C1 (mixture of isomers)	7.09	–
CCC[C@H]1CCC(CN)(CC(=O)O)C1 (single isomer, unassigned)	5.92	–
CC(C)(C)C1CCC(CN)(CC(=O)O)C1 (mixture of isomers)	< 5.00	–
CC1(C)CCC(CN)(CC(=O)O)C1 (stereo not given)	5.50	–
CCCCC1CCC(CN)(CC(=O)O)C1 (mixture of isomers)	6.16	–
